The source of these data is ChEMBL document CHEMBL3272122, “4-(6-Methoxy-2-naphthyl)butan-2-one and related analogues, a novel structural class of antiinflammatory compounds” (1978).

SMILES strings stand for the structures. Calls of active or inactive are those of the source. The rule behind the calls is not given here.

For assay [1], the system named is Rattus norvegicus. The experiment in a line: Antiinflammatory activity in Wistar rat assessed as inhibition of cotton pellet-induced granuloma formation at 50 mg/kg, po after 5 days relative to control. The settings on record: for inhibition in vivo at 50 mg/kg: 120 h. Format: functional. The essentials:
(§1)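 Preweighed sterile cotton wool pellets were implanted subcutaneously in rats, one on each side of a ventral midline incision. Compounds were suspended in 0.7% methylcellulose and given orally once daily on days 0–5, starting 2–3 h before implantation; controls received vehicle (10 mL/kg). On day 6 the pellets were removed and dried at 80 °C to constant weight. Mean granuloma per rat was compared with controls by Student's t test.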

For assay [2], the system named is Rattus norvegicus. The experiment in a line: Antiinflammatory activity in rat assessed as inhibition of carrageenan-induced paw edema at 100 mg/kg, po relative to control. Format: functional. An outline of the steps:
(§2)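 Carrageenan paw edema in rats, compounds given orally. Edema is expressed as percent inhibition.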

Assay [3] is filed under the species Rattus norvegicus. The assay can be described thus: animal or person. As to conditions: po, read-out: INH.
The subject of assay [4] is Rattus norvegicus. The assay can be described thus: Antiinflammatory activity in Wistar rat assessed as inhibition of cotton pellet-induced granuloma formation at 3 mg/kg, po after 5 days relative to control. It is filed as functional, organism-based. More on the design: dose 3 mg/kg. The essentials: as §1
The species named for assay [5] is Rattus norvegicus. The assay can be described thus: animal or person. As to conditions: Wistar, po, 120 h, read-out: INH.
In assay [6] the test system is Rattus norvegicus. The experiment in a line: Antiinflammatory activity in rat assessed as inhibition of carrageenan-induced paw edema at 15 mg/kg, po relative to control. Format: functional. The essentials:
as §2

In assay [7] the test system is Rattus norvegicus. The experiment in a line: Antiinflammatory activity in rat assessed as inhibition of carrageenan-induced paw edema at 300 mg/kg, po relative to control. It is filed as functional. The essentials:
as §2

The test system of assay [8] is Rattus norvegicus. The assay can be described thus: Antiinflammatory activity in Wistar rat assessed as inhibition of cotton pellet-induced granuloma formation at 100 mg/kg, po after 5 days relative to control. It is filed as functional. As to conditions: 120 h. An outline of the steps: as §1
The subject of assay [9] is Rattus norvegicus. The assay can be described thus: Antiinflammatory activity in Wistar rat assessed as inhibition of cotton pellet-induced granuloma formation at 10 mg/kg, po after 5 days relative to control. It is filed as functional. The settings on record: 120 h. An outline of the steps:
as §1

Consider `Cc1ccc2cc(CCC(C)O)ccc2c1` (stereo not drawn), for which the inhibition in vivo at 50 mg/kg in assay [1] was determined as 35%.
For `COc1ccc2cc(/C=C/C(C)=O)ccc2c1`, the inhibition in vivo at 50 mg/kg in assay [1] is 18%. Besides, in assay [2], the inhibition in vivo at 100 mg/kg stood at 50%.
Turning to `COc1ccc2cc([C@H](C)C(=O)O)ccc2c1` [NAPROXEN], in assay [3], the inhibition in vivo at 6 mg/kg is 30%. In addition, the inhibition entry in assay [4] was “inactive”. Besides, the inhibition in vivo at 30 mg/kg in [5] was determined as 46%.
As to `CC(=O)CCc1ccc2cc(C)ccc2c1`, the inhibition in vivo at 50 mg/kg in assay [1] amounted to 34%.
Take `COc1ccc2cc(CCC(C)OC(=O)c3cc(OC)c(OC)c(OC)c3)ccc2c1` (stereo not drawn): in assay [1], the inhibition in vivo at 50 mg/kg was 41%.
`COc1ccc2cc(CCC(C)=O)ccc2c1` [NABUMETONE]: in assay [1], the inhibition in vivo at 50 mg/kg turned out to be 39%. Further, the inhibition in vivo at 15 mg/kg in [6] stood at 37%.
Regarding `CC(=O)Oc1ccccc1C(=O)O` [ASPIRIN], in assay [7], the inhibition in vivo at 300 mg/kg was 31%. For the same molecule, the inhibition in vivo at 100 mg/kg in [8] worked out at 5%. Further, in [4], the inhibition entry was “inactive”.
As for `CC(=O)CC(C)c1ccc2cc(C)ccc2c1` (stereo not drawn), the inhibition in vivo at 50 mg/kg in assay [1] amounted to 11%.
Still for that read-out and setting: the value for `COc1ccc2cc(CCC(C)(C)O)ccc2c1` was 3%; that for `CC(=O)CCc1ccc2ccccc2c1` was 20%.
On the same count and under the same terms, the value for `COc1ccc2ccccc2c1CCC(C)=O` was 10%; that for `CC(=O)/C=C/c1ccc2cc(C)ccc2c1` was 29%.
`CC(=O)CCc1ccc2cc(O)ccc2c1`: in [1], the inhibition in vivo at 50 mg/kg stood at 5%.
Turning to `CCOc1ccc2cc(CCC(C)=O)ccc2c1`, in assay [1], the inhibition in vivo at 50 mg/kg came out at 12%.
Take `COc1ccc2cc(C(C)CC(C)=O)ccc2c1` (stereo not drawn): the inhibition in vivo at 50 mg/kg in [1] turned out to be 24%. Further, the inhibition in vivo at 100 mg/kg in assay [2] is 36%.
`CC(=O)CCc1ccc2cc(Cl)ccc2c1`: in [1], the inhibition in vivo at 50 mg/kg worked out at 53%.
For the molecule `COc1ccc2cc(CCC(C)OC(C)=O)ccc2c1` (stereo not drawn), the inhibition in vivo at 50 mg/kg in assay [1] was found to be 38%.
Same read-out and setting: for `COc1ccc(CCC(C)=O)c2ccccc12` the value was 0%.
As for `C[C@]12CCC(=O)C=C1CC[C@@H]1[C@@H]2[C@@H](O)C[C@@]2(C)[C@H]1CC[C@]2(O)C(=O)CO` [HYDROCORTISONE], in assay [9], the inhibition in vivo at 10 mg/kg was 30%. Besides, the inhibition result in assay [4] is “inactive”.
As to `COc1ccc2cc(CCC(C)O)ccc2c1` (stereo not drawn), in [1], the inhibition in vivo at 50 mg/kg was found to be 32%.
The same measure, in the same setting: the value for `CCC(CC(C)=O)c1ccc2cc(OC)ccc2c1` (stereo not drawn) was 20%; that for `CCC(=O)CCc1ccc2cc(OC)ccc2c1` was 7%.
Turning to `COc1ccc2cc(CC(=O)O)ccc2c1`, the inhibition entry in assay [1] was “Active”.
For `COc1ccc2cc(CCC(C)OC(=O)CC(C)(C)CC(=O)O)ccc2c1` (stereo not drawn), in assay [1], the inhibition in vivo at 50 mg/kg came to 26%.
For the molecule `COc1ccc2cc(CC(C)C(C)=O)ccc2c1` (stereo not drawn), the inhibition in vivo at 50 mg/kg in assay [1] was determined as 7%.
In the case of `COc1ccc2cc(CC/C(C)=N\O)ccc2c1`, the inhibition in vivo at 50 mg/kg in assay [1] amounted to 15%.
Same read-out and setting: the value for `CC(=O)CCc1ccc2cc(OC(C)=O)ccc2c1` was 2%; that for `COc1ccc2cc(CCC3(C)OCCO3)ccc2c1` was 22%.
As for `CNC(=O)Oc1ccc2cc(CCC(C)=O)ccc2c1`, the inhibition in vivo at 50 mg/kg in assay [1] came to 21%. The inhibition entry in assay [4] was “inactive”.
